# Reference: ChEMBL document CHEMBL1122033, “Chemistry and hypoglycemic activity of N-[[(Dialkylamino)alkoxy]phenyl]benzamidines” (J Med Chem, 1982)
# What was measured:
# [1] = tested on: Rattus norvegicus; assay: Blood sugar lowering (hypoglycemic activity) in the glucose-primed rat at a dose of 100 mg/kg; Decrease in blood sugar level.; type: functional
# Procedure, shortened: (§1)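 Male Sprague–Dawley rats, 140–150 g, groups of six, fasted 16 h. Each rat got 100 mg glucose s.c. in 0.5 mL isotonic NaCl, then the test agent at once orally as an aqueous carboxymethylcellulose suspension (0.5 mL); controls got vehicle. At 2 h, under light ether, blood was taken by cardiac puncture. Glucose was read by Autoanalyzer (Hoffman method). Values are percent difference from vehicle controls.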
# [2] = Dose that produces lethality in 50% (LD50) of male and female carworth farms CF-1 strain mice weighing 16-25 g oral (po) route of administration; type: ADME, organism-based; details: both, CF-1, mouse, in vivo
# Procedure, shortened: (§2)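 Four mice per dose level. Drug dissolved in distilled water and suspended in 0.5% carboxymethylcellulose or 0.5% gelatin, with pH adjusted by 1 N HCl or 1 N NaOH where the drug tolerated it. Doses logarithmically spaced, given orally or intraperitoneally. Mice observed 7 days after dosing. LD50 derived by the Bliss method, expressed in mg/kg.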
# [3] = Lethality in 50% (LD50) of male and female CF-1 strain mice weighing 16-25g, intraperitoneal administration; type: ADME, organism-based; details: both, CF-1, mouse, in vivo, ip; procedure, shortened: as §2
# [4] = tested on: Rattus norvegicus; assay: Compound was evaluated for the blood sugar lowering (hypoglycemic activity ) in the glucose-primed rat at a dose of 50 mg of base/kg; type: functional; procedure, shortened: as §1
# [5] = tested on: Monkey; assay: Evaluated in normal, fasted monkey for the percentage reduction in blood glucose level after 5 hr as compared to pretreatment blood glucose values at a dose of 10 mg of free base / kg body weight administered orally; type: functional, Cercopithecidae
# Procedure, shortened: (§3)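 Male and female rhesus monkeys (2–3 kg) were food-deprived, with water, for 18 h. Pretreatment blood was taken from the popliteal vein. Dosing was oral by stomach tube, with repeat sampling 5 h post-dose. Results are percent reduction in blood glucose relative to pretreatment values.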
# [6] = tested on: Cavia porcellus; assay: Evaluated in normal, fasted guinea pig for the percentage reduction in blood glucose level after 5 hr as compared to pretreatment blood glucose values at a dose of 25 mg of free base / kg body weight administered orally; type: functional
# Procedure, shortened: (§4)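 Male and female Hartley guinea pigs, 450–500 g, were food-deprived (water allowed) 18 h and split by sex into groups of four. A zero-time blood sample was taken by cardiac puncture, then drug was given, and blood was drawn again 5 h later. Percent reduction in blood glucose is relative to pretreatment values.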
# [7] = tested on: Rattus norvegicus; assay: Evaluated in glucose-primed, fasted rat for the percentage reduction in blood glucose level after 2 hr as compared to control groups at a dose of 100 mg of free base / kg body weight administered orally; type: functional; procedure, shortened: as §1
# [8] = tested on: Rattus norvegicus; assay: Evaluated in alloxanized, diabetic rat for the percentage reduction in blood glucose level after 5 hr as compared to pretreatment blood glucose values at a dose of 100 mg of free base / kg body weight administered orally; type: functional
# Procedure, shortened: (§5)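 Three days later, rats positive for urine glucose (reagent strip) formed groups of six. Tail-vein blood was taken before oral dosing and again at 5 h. Percent reduction is versus pretreatment glucose.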
# [9] = tested on: Rattus norvegicus; assay: Evaluated in glucose-primed, fasted rat for the percentage reduction in blood glucose level after 2 h as compared to control groups at a dose of 25 mg of free base / kg body weight administered orally; type: functional; procedure, shortened: as §1
# [10] = tested on: Rattus norvegicus; assay: Evaluated in glucose-primed, fasted rat for the percentage reduction in blood glucose level after 2 hr as compared to control groups at a dose of 50 mg of free base / kg body weight administered orally; type: functional; procedure, shortened: as §1
# [11] = tested on: Monkey; assay: Evaluated in normal, fasted monkey for the percentage reduction in blood glucose level as compared to pretreatment blood glucose values at a dose of 150 mg of free base / kg body weight administered orally; type: functional, Cercopithecidae; procedure, shortened: as §3
# [12] = tested on: Rattus norvegicus; assay: Evaluated in glucose primed, adrenalectomized rat for the percentage reduction in blood glucose level as compared to pretreatment blood glucose values at a dose of 25 mg of free base / kg body weight administered orally
# [13] = tested on: Rattus norvegicus; assay: Evaluated in alloxanized, diabetic rat for the percentage reduction in blood glucose level as compared to pretreatment blood glucose values at a dose of 200 mg of free base / kg body weight administered orally.; type: functional; procedure, shortened: as §5
# [14] = tested on: Rattus norvegicus; assay: Evaluated in alloxanized, diabetic rat for the percentage reduction in blood glucose level as compared to pretreatment blood glucose values at a dose of 100 mg of free base / kg body weight administered orally.; type: functional; procedure, shortened: as §5
# [15] = Lethal dose required to produce 50% lethality in male and female carworth farms CF-1 strain mice weighing 16-25 g administered intraperitoneally; details: both, CF-1, rat, in vivo, ip
# [16] = Lethal dose required to produce 50% lethality in male and female carworth farms CF-1 strain mice weighing 16-25 g administered orally; details: both, CF-1, in vivo, po
# [17] = tested on: Cavia porcellus; assay: Evaluated in normal, fasted guinea pig for the percentage reduction in blood glucose level after 5 hr as compared to pretreatment blood glucose values at a dose of 100 mg of free base / kg body weight administered orally; type: functional; procedure, shortened: as §4
# [18] = Dose that produces lethality in 50% (LD50) of male and female carworth farms CF-1 strain mice weighing 16-25 g intraperitoneal (ip) route of administration; type: ADME, organism-based; details: both, CF-1, mouse, in vivo; procedure, shortened: as §2
# [19] = tested on: Rattus norvegicus; assay: Compound was evaluated for the blood sugar lowering (hypoglycemic activity) in the glucose-primed rat at a dose of 100 mg/kg; Increase in blood sugar level; type: functional; procedure, shortened: as §1
# [20] = tested on: Rattus norvegicus; assay: Compound was evaluated for the blood sugar lowering (hypoglycemic activity) in the glucose-primed rat at a dose of 100 mg/kg; type: functional; procedure, shortened: as §1
# [21] = tested on: Rattus norvegicus; assay: Evaluated for the blood sugar lowering (hypoglycemic activity ) in the glucose-primed rat at a dose of 100 mg/kg; type: functional; procedure, shortened: as §1
SMILES,Change [1] [%],LD50 [2] [mg/kg],LD50 [3] [mg/kg],further results
COc1ccc(/C(=N\c2ccc(OCCN(C(C)C)C(C)C)cc2)Nc2ccccc2)cc1.Cl,18.5,475,140,
Br.COc1ccc(N/C(=N/c2ccc(OCCCN3CCCC3)cc2)c2ccccc2)cc1,25.7,400,108,
CC(C)N(CCOc1cccc(N/C(=N\c2ccccc2)c2ccccc2)c1)C(C)C.Cl,,240,107,Change [4]: 28.1%
CCCCN(CCCC)CCOc1ccc(N/C(=N\c2ccccc2)c2ccccc2)cc1.Cl,22.5,800,160,
N=C(N)NC(=N)NCCc1ccccc1 [PHENFORMIN],,,,Reduction [5]: 50%; Reduction [6]: 46%; Reduction [7]: 0%; Reduction [8]: 62%
CC(C)N(CCOc1ccc(N/C(=N\c2ccc(Cl)cc2)c2ccccc2)cc1)C(C)C.Cl,30.9,,,Reduction [9]: 18.8%; Reduction [10]: 23.5%; Reduction [11]: 35%; Reduction [12]: 31.4%; Reduction [13]: 28.8%; Reduction [14]: 7.4%; LD50 [15]: 1000 mg/kg; LD50 [16]: 1000 mg/kg; Reduction [17]: 14%; Reduction [7]: 30.9%
Br.CC(C)N(CCOc1ccc(N/C(=N\c2ccc(F)cc2)c2ccccc2)cc1)C(C)C,26,630,143,
Br.COc1ccc(N/C(=N/c2ccc(OCCN3CCCC3)cc2)c2ccccc2)cc1,35,900,148,
CC(C)N(CCc1ccc(/C(=N\c2ccccc2)Nc2ccccc2)cc1)C(C)C.Cl,32.4,587,,LD50 [18]: 160 mg/kg
Br.CN(C)CCOc1ccc(N/C(=N\c2ccccc2)c2ccccc2)cc1,,500,112,Change [19]: 13.1%
Cl.c1ccc(/N=C(\Nc2ccc(SCCN3CCCC3)cc2)c2ccccc2)cc1,12.5,587,200,
Br.c1ccc(/N=C(\Nc2ccc(OCCCN3CCCC3)cc2)c2ccccc2)cc1,23.5,543,125,
Br.c1ccc(/N=C(\Nc2ccc(OCCN3CCOCC3)cc2)c2ccccc2)cc1,,715,400,Change [20]: 0%
COc1ccc(N/C(=N/c2ccc(OCCCN(C(C)C)C(C)C)cc2)c2ccccc2)cc1.Cl,34.1,450,108,
CC(C)N(CCOc1ccc(N/C(=N\c2cccc(C(F)(F)F)c2)c2ccccc2)cc1)C(C)C.Cl,,1000,400,Change [21]: 0%
CC(C)N(CCOc1ccc(N/C(=N\c2ccc(Cl)cc2)c2ccccc2)cc1)C(C)C,31,1000,1000,
CCCCNC(=N)NC(=N)N [BUFORMIN],,,,LD50 [15]: 140 mg/kg; LD50 [16]: 500 mg/kg; Reduction [7]: 0%
CC(C)N(CCOc1ccc(N/C(=N\c2ccc(Cl)c(Cl)c2)c2ccccc2)cc1)C(C)C.Cl,13.8,1000,400,
CC(C)CN/C(=N/c1ccc(OCCN(C(C)C)C(C)C)cc1)c1ccccc1,22.8,360,80,

SMILES,Change [1] [%],LD50 [2] [mg/kg],LD50 [3] [mg/kg],further results
CC(C)N(CCCOc1ccc(N/C(=N\c2ccc(Cl)cc2)c2ccccc2)cc1)C(C)C.Cl,18.3,1000,187,
CC(C)N(CCOc1ccc(N/C(=N\C2CCCCC2)c2ccccc2)cc1)C(C)C,9.8,373,137,
Cc1cccc(/N=C(\Nc2ccc(OCCN(C(C)C)C(C)C)cc2)c2ccccc2)c1C,23.2,1000,360,
CC(C)N(CCOc1ccc(N/C(=N\Cc2ccccc2)c2ccccc2)cc1)C(C)C.Cl,,450,187,Change [20]: 0%
Br.CN(CCOc1ccc(N/C(=N\c2ccccc2)c2ccccc2)cc1)Cc1ccccc1,15.9,500,233,
CN/C(=N/c1ccc(OCCN(C(C)C)C(C)C)cc1)c1ccccc1,,500,112,Change [19]: 13.1%
Br.CCN/C(=N/c1ccc(OCCN(C(C)C)C(C)C)cc1)c1ccccc1,6.8,687,100,
CCCCN(CCCC)CCCOc1ccc(N/C(=N\c2ccccc2)c2ccccc2)cc1.Cl,10.9,867,148,
Br.c1ccc(CN(CCOc2ccc(N/C(=N\c3ccccc3)c3ccccc3)cc2)Cc2ccccc2)cc1,,,,Change [20]: 0%
COc1ccc(N/C(=N/c2ccc(OCCN(C(C)C)C(C)C)cc2)c2ccccc2)cc1.Cl,33.5,687,160,
COc1ccc(/C(=N\c2ccc(OCCN3CCCC3)cc2)Nc2ccccc2)cc1.Cl,14,,,
Br.COc1ccc(N/C(=N/c2ccc(OCCCN3CCCC3)cc2)c2ccc(C)cc2)cc1,12.6,400,43,
Br.c1ccc(/N=C(\Nc2ccc(OCCN3CCCCC3)cc2)c2ccccc2)cc1,,467,142,Change [19]: 5.2%
CC(C)N(CCOc1ccccc1/N=C(/Nc1ccccc1)c1ccccc1)C(C)C.Cl,18.3,840,253,
C=CC/N=C(\Nc1ccc(OCCN(C(C)C)C(C)C)cc1)c1ccccc1,15,653,125,
CN(CCOc1ccc(N/C(=N\c2ccccc2)c2ccccc2)cc1)c1ccccc1,10.3,1000,587,
CC(C)N(CCOc1ccc(N/C(=N\c2ccccc2)c2ccc(Cl)cc2)cc1)C(C)C.Cl,3.2,1000,400,
CCN(CC)CCOc1ccc(N/C(=N\c2ccccc2)c2ccccc2)cc1.O=C(O)C(=O)O,6.8,687,100,
CC(C)N(CCSc1ccc(N/C(=N\c2ccccc2)c2ccccc2)cc1)C(C)C.Cl,35.6,400,285,
